17 compounds from ChEMBL document CHEMBL1140226, “Development of novel G-protein-coupled receptor 54 agonists with resistance to degradation by matrix metalloproteinase” (J Med Chem, 2008) can be followed below.

A short description of data set [1]: Stability in mouse serum assessed as half life. Format: ADME, cell-free. In a few lines: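 Peptides were incubated in murine serum and the half-life was determined.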
The target of data set [2] is T1, KiSS-1 receptor (Homo sapiens, UniProt Q969F8). As to the kind of experiment: Agonist activity at human GPR54 expressed in CHO cells assessed as effect on kisspeptin-10-induced response by FLIPR assay. Format: functional, cell-based.
Data set [3] concerns the target T1, KiSS-1 receptor. The experiment in a line: Displacement of [125I]kisspeptin-15 from human GPR54 expressed in CHO cell membrane. The class given is cell membranes.
Data set [4] deals with Serum. The experiment in a line: Stability in mouse serum within 1 hr. Format: ADME, cell-free.
The target in data set [5] is 72 kDa type IV collagenase (Homo sapiens) (UniProt P08253). As to the kind of experiment: Inhibition of MMP2 at 10 uM by fluorimetric assay. Details: scale not given: the % may be the effect or the level left.
In data set [6] the target is Matrix metalloproteinase-9 (Homo sapiens) (UniProt P14780). As to the kind of experiment: Inhibition of MMP9 at 10 uM by fluorimetric assay. Further details: scale not given: the % may be the effect or the level left.
In data set [7] the target is T1, KiSS-1 receptor. As to the kind of experiment: Ratio of IC50 of compound to IC50 of kisspeptin-10 for human GPR54.

As usually defined, the half-life is how long it takes for the measured level to halve. By EC50 is commonly meant the concentration at which the effect is half-maximal. In general, IC50 refers to the concentration at which inhibition is half-maximal.

Sequence of 72 kDa type IV collagenase (Homo sapiens) (P08253 110-660 limits assumed): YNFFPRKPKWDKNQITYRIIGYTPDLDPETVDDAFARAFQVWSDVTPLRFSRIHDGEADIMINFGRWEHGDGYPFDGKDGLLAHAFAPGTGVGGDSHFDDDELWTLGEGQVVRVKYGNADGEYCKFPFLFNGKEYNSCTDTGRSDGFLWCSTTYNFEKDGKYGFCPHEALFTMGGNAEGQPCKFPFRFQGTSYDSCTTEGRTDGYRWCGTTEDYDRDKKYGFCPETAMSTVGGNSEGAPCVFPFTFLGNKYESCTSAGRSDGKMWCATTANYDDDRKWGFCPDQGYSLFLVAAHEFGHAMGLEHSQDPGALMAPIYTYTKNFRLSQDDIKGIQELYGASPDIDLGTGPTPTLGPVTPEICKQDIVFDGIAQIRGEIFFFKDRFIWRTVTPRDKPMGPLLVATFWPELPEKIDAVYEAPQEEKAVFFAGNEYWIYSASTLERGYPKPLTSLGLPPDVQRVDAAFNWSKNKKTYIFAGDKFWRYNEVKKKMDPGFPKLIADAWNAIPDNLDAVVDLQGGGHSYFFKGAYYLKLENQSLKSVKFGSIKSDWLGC
T1 sequence (Q969F8 whole entry): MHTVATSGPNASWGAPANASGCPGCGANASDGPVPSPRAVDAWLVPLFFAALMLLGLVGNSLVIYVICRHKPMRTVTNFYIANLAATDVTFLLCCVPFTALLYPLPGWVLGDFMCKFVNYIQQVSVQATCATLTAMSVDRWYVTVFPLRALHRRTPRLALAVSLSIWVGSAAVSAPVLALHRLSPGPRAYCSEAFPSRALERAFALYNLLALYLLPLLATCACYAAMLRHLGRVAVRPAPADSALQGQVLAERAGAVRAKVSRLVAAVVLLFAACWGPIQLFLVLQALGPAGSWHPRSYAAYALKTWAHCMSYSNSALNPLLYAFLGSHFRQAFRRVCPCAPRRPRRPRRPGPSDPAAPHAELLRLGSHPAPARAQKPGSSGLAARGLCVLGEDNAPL
Sequence of Matrix metalloproteinase-9 (Homo sapiens) (P14780 whole entry): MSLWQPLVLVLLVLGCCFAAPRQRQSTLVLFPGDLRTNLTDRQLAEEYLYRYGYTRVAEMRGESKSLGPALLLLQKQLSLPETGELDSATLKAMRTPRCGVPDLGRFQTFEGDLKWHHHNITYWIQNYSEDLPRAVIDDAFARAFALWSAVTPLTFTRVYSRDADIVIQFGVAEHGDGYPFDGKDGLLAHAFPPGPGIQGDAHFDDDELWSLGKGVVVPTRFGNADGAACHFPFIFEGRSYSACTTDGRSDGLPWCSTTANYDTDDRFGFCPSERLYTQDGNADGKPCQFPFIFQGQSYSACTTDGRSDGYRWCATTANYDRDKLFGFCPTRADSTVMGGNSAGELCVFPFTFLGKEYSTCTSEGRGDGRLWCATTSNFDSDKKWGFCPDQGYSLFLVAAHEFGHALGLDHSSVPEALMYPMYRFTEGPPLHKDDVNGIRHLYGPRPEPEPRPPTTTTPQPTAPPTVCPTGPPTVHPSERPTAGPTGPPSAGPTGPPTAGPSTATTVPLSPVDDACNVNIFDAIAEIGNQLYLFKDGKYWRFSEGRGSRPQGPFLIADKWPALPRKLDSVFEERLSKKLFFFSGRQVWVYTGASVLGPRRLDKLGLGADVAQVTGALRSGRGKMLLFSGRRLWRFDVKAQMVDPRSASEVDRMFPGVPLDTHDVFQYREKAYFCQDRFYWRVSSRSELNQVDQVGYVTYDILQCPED

Take `CC(C)C[C@H](NC(=O)CNC(=O)[C@H](Cc1ccccc1)NC(=O)c1ccc(F)cc1)C(=O)N[C@@H](CCCN=C(N)N)C(=O)N[C@@H](Cc1c[nH]c2ccccc12)C(N)=O`: in data set [1], the half-life turned out to be 6.6 min. Further, in data set [2], the half-maximal effective concentration (EC50) is 0.45 nM. The same compound displayed a concentration for half-maximal inhibition (IC50) in data set [3] of 0.71 nM.
On to `CC(C)C[C@H](NC(=O)CNC(=O)[C@H](Cc1ccccc1)NC(=O)[C@H](CO)NC(=O)[C@H](CC(N)=O)NC(=O)[C@H](Cc1c[nH]c2ccccc12)NC(=O)[C@H](CC(N)=O)NC(=O)[C@@H](N)Cc1ccc(O)cc1)C(=O)N[C@@H](CCCNC(=N)N)C(=O)N[C@@H](Cc1ccccc1)C(N)=O` [KISSPEPTIN-10], for which the Stability entry in data set [4] was “Unstable”. The compound also had an IC50 in data set [3] of 0.07 nM.
Turning to `CC(C)C[C@@H](C[C@@H](O)CNC(=O)[C@H](Cc1ccccc1)NC(=O)c1ccc(F)cc1)C(=O)N[C@@H](CCCN=C(N)N)C(=O)N[C@@H](Cc1c[nH]c2ccccc12)C(N)=O`, the half-life in data set [1] was 470 min. Also, the IC50 in data set [3] was determined as 380 nM.
As for `CC(C)C[C@H](C[C@@H](O)CNC(=O)[C@H](Cc1ccccc1)NC(=O)c1ccc(F)cc1)C(=O)N[C@@H](CCCNC(=N)N)C(=O)N[C@@H](Cc1c[nH]c2ccccc12)C(N)=O`, the Activity in data set [5] worked out at 96.2%; in data set [6], 109%. Further, the half-life in data set [1] worked out at 54 min.
`CC(C)C[C@H](/C=C/CNC(=O)[C@H](Cc1ccccc1)NC(=O)c1ccc(F)cc1)C(=O)N[C@@H](CCCN=C(N)N)C(=O)N[C@@H](Cc1c[nH]c2ccccc12)C(N)=O`: the half-life in data set [1] worked out at 38 min. Also, the concentration for a half-maximal effect (EC50) in data set [2] stood at 0.3 nM.
As to `CC(C)C/C(=C\[C@@H](O)CNC(=O)[C@H](Cc1ccccc1)NC(=O)c1ccc(F)cc1)C(=O)N[C@@H](CCCNC(=N)N)C(=O)N[C@@H](Cc1c[nH]c2ccccc12)C(N)=O`, the values for the Activity in data set [5] and in data set [6] were 99.1% and 104%, respectively. Moreover, the half-life in data set [1] was 60 min.
For the compound `CC(C)C[C@H](C[C@H](O)CNC(=O)[C@H](Cc1ccccc1)NC(=O)c1ccc(F)cc1)C(=O)N[C@@H](CCCNC(=N)N)C(=O)N[C@@H](Cc1c[nH]c2ccccc12)C(N)=O`, the Activity in data set [5] is 98.7%; in data set [6] it was 103%.
For `CC(C)C[C@H](/C=C/CNC(=O)[C@H](Cc1ccccc1)NC(=O)c1ccc(F)cc1)C(=O)N[C@@H](CCCNC(=N)N)C(=O)N[C@@H](Cc1c[nH]c2ccccc12)C(N)=O` the same measures were 101% and 101%.
For `CC(C)C/C(=C\[C@H](O)CNC(=O)[C@H](Cc1ccccc1)NC(=O)c1ccc(F)cc1)C(=O)N[C@@H](CCCNC(=N)N)C(=O)N[C@@H](Cc1c[nH]c2ccccc12)C(N)=O` the same measures were 96.9% and 103%.
With `CC(C)C/C(=C\[C@H](O)CNC(=O)[C@H](Cc1ccccc1)NC(=O)c1ccc(F)cc1)C(=O)N[C@@H](CCCN=C(N)N)C(=O)N[C@@H](Cc1c[nH]c2ccccc12)C(N)=O`, the half-life in data set [1] worked out at 1100 min.
Regarding `CC(C)C[C@@H](NC(=O)CNC(=O)[C@H](Cc1ccccc1)NC(=O)c1ccc(F)cc1)C(=O)N[C@@H](CCCNC(=N)N)C(=O)N[C@@H](Cc1c[nH]c2ccccc12)C(N)=O`, the Ratio IC50 in data set [7] was found to be 240. The compound further yielded a concentration for half-maximal inhibition (IC50) in data set [3] of 240 nM.
Consider `CC(C)C[C@H](C[C@H](O)CNC(=O)[C@H](Cc1ccccc1)NC(=O)c1ccc(F)cc1)C(=O)N[C@@H](CCCN=C(N)N)C(=O)N[C@@H](Cc1c[nH]c2ccccc12)C(N)=O`, for which the half-life in data set [1] is 35 min. The compound also showed an IC50 in data set [3] of 0.24 nM.
For `CC(C)C[C@H](CCCNC(=O)[C@H](Cc1ccccc1)NC(=O)c1ccc(F)cc1)C(=O)N[C@@H](CCCNC(=N)N)C(=O)N[C@@H](Cc1c[nH]c2ccccc12)C(N)=O`, the figures for the Activity in data set [5] and in data set [6] were 97.1% and 102%, respectively. Besides, the half-life in data set [1] was found to be 45 min.
Consider `CC(C)C[C@H](NC(=O)CNC(=O)[C@H](Cc1ccccc1)NC(=O)c1ccc(F)cc1)C(=O)N[C@@H](CCCNC(=N)N)C(=O)N[C@@H](Cc1c[nH]c2ccccc12)C(N)=O`, for which, in data set [7], the Ratio IC50 came to 7.3.
Take `CC(C)C/C(=C\CCNC(=O)[C@H](Cc1ccccc1)NC(=O)c1ccc(F)cc1)C(=O)N[C@@H](CCCNC(=N)N)C(=O)N[C@@H](Cc1c[nH]c2ccccc12)C(N)=O`: the Activity in data set [5] amounted to 94.5%; in data set [6], 98.9%. Moreover, the half-life in data set [1] was 52 min.
For the compound `CC(C)C[C@@H](C[C@H](O)CNC(=O)[C@H](Cc1ccccc1)NC(=O)c1ccc(F)cc1)C(=O)N[C@@H](CCCNC(=N)N)C(=O)N[C@@H](Cc1c[nH]c2ccccc12)C(N)=O`, the results for the Activity in data set [5] and in data set [6] were 99.3% and 100%, respectively. Also, the half-life in data set [1] was 120 min.
On to `CC(C)C[C@@H](C[C@@H](O)CNC(=O)[C@H](Cc1ccccc1)NC(=O)c1ccc(F)cc1)C(=O)N[C@@H](CCCNC(=N)N)C(=O)N[C@@H](Cc1c[nH]c2ccccc12)C(N)=O`, for which the Activity stood at 96.5% in data set [5] and 108% in data set [6].
